Experiments:
Conditions in all cases: stereoisomer not certain
OR4F3 (Homo sapiens) = OR4F3 (Homo sapiens) (UniProt Q6IEY1)
In short: (§1)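 Transient luciferase assays in mammalian cell lines were common, though methods varied by source. The values come from published papers and their supplementary material, with extra details from the original authors when needed. Responsive refers to a measured signal the original authors judged statistically different from baseline, and non-responsive (inactive) to the remainder.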

OR4F4 (Homo sapiens) = OR4F4 (Homo sapiens) (UniProt Q96R69)
In short: as §1

OR4F5 (Homo sapiens) = OR4F5 (Homo sapiens) (UniProt Q8NH21)
In short: as §1

OR4F5 T141A Q293R = system: OR4F5 T141A Q293R
In short: as §1

OR4F6 (Homo sapiens) = OR4F6 (Homo sapiens) (UniProt Q8NGB9)
In short: as §1

OR4K1 (Homo sapiens) = OR4K1 (Homo sapiens) (UniProt Q8NGD4)
In short: as §1

OR4K1 R304H = system: OR4K1 R304H
In short: as §1

OR4K13 (Homo sapiens) = OR4K13 (Homo sapiens) (UniProt Q8NH42)
In short: as §1

OR4K14 (Homo sapiens) = OR4K14 (Homo sapiens) (UniProt Q8NGD5)
In short: as §1

OR4K2 (Homo sapiens) = OR4K2 (Homo sapiens) (UniProt Q8NGD2)
In short: as §1

OR4K2 = system: OR4K2
In short: as §1

OR4K5 (Homo sapiens) = OR4K5 (Homo sapiens) (UniProt Q8NGD3)
In short: as §1

OR4KF = system: OR4KF
In short: as §1

OR4KH = system: OR4KH
In short: as §1

OR4L1 (Homo sapiens) = OR4L1 (Homo sapiens) (UniProt Q8NH43)
In short: as §1

OR4L1 = system: OR4L1
In short: as §1

OR4M1 (Homo sapiens) = OR4M1 (Homo sapiens) (UniProt Q8NGD0)
In short: as §1

OR4K15 (Homo sapiens) = OR4K15 (Homo sapiens) (UniProt Q8NH41)
In short: as §1

OR4K17 (Homo sapiens) = OR4K17 (Homo sapiens) (UniProt Q8NGC6)
In short: as §1

OR4K3 (Homo sapiens) = OR4K3 (Homo sapiens) (UniProt Q96R72)
In short: as §1

Measured: odorant receptor agonist call;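 note: active if original authors judged signal statistically different from baseline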

Chain of OR4K5 (Homo sapiens) (Q8NGD3 whole entry): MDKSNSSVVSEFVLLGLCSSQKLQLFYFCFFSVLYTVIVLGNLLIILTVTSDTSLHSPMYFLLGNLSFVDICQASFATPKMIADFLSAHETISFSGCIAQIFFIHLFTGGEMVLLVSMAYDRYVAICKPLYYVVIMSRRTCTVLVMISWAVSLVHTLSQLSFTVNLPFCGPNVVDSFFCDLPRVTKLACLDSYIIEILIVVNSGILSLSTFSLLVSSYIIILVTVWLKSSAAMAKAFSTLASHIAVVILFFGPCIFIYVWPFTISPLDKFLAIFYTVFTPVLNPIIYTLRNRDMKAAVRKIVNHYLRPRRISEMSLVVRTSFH
Chain of OR4K2 (Homo sapiens) (Q8NGD2 whole entry): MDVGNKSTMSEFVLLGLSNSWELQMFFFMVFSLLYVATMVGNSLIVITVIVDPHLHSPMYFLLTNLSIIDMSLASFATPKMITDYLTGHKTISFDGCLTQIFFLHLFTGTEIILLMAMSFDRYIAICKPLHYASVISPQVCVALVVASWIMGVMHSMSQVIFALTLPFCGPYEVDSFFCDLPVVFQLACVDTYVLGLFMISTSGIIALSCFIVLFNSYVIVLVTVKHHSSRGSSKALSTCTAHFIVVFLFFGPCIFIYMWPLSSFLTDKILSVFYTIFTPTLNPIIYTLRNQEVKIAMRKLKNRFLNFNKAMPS
Chain of OR4K13 (Homo sapiens) (Q8NH42 whole entry): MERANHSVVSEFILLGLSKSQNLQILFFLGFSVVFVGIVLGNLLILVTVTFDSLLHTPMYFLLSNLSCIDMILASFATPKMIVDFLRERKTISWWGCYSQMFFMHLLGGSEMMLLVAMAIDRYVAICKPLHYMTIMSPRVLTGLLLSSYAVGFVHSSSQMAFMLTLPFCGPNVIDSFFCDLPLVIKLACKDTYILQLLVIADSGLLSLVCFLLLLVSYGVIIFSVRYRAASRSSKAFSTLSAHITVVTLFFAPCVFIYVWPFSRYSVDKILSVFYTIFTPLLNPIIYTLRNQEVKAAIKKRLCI
Chain of OR4K1 (Homo sapiens) (Q8NGD4 whole entry): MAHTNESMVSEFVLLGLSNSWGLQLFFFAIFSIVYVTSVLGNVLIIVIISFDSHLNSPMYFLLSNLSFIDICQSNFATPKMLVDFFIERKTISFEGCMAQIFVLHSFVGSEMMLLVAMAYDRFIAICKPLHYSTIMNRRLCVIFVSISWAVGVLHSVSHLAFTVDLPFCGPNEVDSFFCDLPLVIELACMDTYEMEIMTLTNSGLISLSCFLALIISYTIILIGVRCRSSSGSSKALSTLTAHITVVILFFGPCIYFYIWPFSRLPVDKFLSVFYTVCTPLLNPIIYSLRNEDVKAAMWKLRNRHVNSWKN
Chain of OR4F5 (Homo sapiens) (Q8NH21 whole entry): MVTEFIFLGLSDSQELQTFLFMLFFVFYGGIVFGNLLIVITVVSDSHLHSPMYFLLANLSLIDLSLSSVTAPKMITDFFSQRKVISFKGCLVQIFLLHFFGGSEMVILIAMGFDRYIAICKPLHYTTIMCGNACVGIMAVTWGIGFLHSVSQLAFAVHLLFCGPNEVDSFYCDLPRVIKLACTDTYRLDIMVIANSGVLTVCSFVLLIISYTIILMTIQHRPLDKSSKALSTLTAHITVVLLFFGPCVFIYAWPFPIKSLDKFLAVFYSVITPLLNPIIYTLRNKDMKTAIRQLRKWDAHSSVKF
Chain of OR4K14 (Homo sapiens) (Q8NGD5 whole entry): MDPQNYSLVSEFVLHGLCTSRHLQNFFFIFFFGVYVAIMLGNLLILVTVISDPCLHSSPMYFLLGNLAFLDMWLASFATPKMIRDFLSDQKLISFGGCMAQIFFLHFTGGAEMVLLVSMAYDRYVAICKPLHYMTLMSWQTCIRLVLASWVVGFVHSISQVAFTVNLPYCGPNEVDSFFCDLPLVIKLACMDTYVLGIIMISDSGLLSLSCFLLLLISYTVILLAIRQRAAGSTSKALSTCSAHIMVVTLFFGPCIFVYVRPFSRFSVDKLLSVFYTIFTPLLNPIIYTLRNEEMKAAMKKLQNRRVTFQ
Chain of OR4F3 (Homo sapiens) (Q6IEY1 whole entry): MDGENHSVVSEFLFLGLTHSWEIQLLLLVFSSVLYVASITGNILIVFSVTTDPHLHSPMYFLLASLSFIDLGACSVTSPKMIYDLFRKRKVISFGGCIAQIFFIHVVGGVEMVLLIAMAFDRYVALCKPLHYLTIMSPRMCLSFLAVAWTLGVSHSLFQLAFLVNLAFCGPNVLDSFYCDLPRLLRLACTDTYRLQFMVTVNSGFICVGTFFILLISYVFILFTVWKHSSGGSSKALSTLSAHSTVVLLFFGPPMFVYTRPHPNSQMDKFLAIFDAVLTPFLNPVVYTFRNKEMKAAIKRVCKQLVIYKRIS
Chain of OR4L1 (Homo sapiens) (Q8NH43 whole entry): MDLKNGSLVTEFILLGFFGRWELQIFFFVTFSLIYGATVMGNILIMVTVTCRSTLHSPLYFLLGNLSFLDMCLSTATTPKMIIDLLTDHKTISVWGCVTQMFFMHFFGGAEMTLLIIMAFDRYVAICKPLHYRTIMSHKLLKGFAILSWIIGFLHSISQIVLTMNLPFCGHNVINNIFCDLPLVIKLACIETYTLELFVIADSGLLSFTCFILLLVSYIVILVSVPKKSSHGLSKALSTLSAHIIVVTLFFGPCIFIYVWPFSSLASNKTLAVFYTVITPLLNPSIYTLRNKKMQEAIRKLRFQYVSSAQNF
Chain of OR4F6 (Homo sapiens) (Q8NGB9 whole entry): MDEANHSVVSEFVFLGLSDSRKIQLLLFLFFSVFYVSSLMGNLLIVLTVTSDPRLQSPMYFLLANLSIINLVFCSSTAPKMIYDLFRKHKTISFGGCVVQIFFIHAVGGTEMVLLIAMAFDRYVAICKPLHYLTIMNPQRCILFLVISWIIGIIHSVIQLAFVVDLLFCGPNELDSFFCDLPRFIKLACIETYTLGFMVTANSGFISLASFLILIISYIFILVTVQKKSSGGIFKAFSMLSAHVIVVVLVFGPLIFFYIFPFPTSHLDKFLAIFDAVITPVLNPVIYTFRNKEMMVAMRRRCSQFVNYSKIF
Chain of OR4F4 (Homo sapiens) (Q96R69 whole entry): as the sequence (Q8NH21 whole entry) above, with T141A, L160P, R221C, Q293R counted along it
Chain of OR4M1 (Homo sapiens) (Q8NGD0 whole entry): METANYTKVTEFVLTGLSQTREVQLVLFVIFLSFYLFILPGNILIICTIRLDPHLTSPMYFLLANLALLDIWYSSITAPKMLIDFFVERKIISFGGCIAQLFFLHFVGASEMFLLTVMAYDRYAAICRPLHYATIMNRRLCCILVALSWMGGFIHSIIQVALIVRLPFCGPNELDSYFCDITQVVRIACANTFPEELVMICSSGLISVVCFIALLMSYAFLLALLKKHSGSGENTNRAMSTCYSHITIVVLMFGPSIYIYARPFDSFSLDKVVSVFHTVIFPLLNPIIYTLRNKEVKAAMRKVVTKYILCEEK
Chain of OR4K1 R304H (as listed by the source, stated change not applied): as the sequence (Q8NGD4 whole entry) above, with R304H counted along it
Chain of OR4K3 (Homo sapiens) (Q96R72 whole entry): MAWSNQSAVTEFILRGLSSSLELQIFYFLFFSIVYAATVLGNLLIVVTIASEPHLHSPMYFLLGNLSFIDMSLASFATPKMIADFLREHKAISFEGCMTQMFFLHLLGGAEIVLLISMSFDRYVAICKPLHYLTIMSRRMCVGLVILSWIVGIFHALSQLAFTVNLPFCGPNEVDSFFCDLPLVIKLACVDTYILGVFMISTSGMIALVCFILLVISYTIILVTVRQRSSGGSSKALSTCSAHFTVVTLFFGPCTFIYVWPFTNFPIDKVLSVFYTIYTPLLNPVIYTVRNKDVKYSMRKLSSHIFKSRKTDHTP
Chain of OR4L1 (as listed by the source): as the sequence (Q8NH43 whole entry) above, with R52S counted along it
Chain of OR4KF (as listed by the source): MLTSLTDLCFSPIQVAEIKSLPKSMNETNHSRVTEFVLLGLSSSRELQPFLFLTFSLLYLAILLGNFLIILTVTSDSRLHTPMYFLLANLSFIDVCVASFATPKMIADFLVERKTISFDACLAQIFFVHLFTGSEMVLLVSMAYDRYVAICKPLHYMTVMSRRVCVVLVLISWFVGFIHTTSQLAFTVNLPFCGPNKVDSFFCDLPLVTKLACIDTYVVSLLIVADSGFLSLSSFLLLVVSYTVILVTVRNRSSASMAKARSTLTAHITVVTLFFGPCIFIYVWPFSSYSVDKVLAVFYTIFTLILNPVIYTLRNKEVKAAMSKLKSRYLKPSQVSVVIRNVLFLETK
Chain of OR4KH (as listed by the source): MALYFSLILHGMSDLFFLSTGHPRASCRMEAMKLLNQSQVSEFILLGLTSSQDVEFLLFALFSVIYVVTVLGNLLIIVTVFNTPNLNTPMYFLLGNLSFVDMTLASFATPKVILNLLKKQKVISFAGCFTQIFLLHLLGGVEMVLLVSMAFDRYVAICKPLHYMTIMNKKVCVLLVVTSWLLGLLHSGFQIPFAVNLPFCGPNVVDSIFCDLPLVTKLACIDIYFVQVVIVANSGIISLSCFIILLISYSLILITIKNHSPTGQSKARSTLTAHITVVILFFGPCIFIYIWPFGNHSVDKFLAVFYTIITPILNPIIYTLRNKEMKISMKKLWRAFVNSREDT
Chain of OR4K2 (as listed by the source): as the sequence (Q8NGD2 whole entry) above, with N307I counted along it
Chain of OR4K17 (Homo sapiens) (Q8NGC6 as listed by the source): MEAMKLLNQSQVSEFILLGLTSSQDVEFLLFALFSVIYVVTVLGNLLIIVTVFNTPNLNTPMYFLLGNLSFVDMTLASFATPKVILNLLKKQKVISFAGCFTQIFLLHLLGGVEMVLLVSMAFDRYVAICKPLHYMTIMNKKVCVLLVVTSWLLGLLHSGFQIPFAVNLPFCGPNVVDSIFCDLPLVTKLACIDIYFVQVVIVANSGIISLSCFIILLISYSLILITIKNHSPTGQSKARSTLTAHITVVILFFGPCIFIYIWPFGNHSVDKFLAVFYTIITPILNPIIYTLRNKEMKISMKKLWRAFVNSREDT

C=CCOC(=O)Cc1ccccc1
not listed: OR4K15 (Homo sapiens) | OR4K17 (Homo sapiens) | OR4K3 (Homo sapiens)
inactive: all other assays above

Cc1c([N+](=O)[O-])c(C)c([N+](=O)[O-])c(C(C)(C)C)c1[N+](=O)[O-]
not listed: OR4F5 T141A Q293R | OR4K1 R304H | OR4K2 | OR4KF | OR4KH | OR4L1
inactive: all other assays above
